# Most compounds without a hit are left out; they make up all but 0.72% or so of the library.
# mIAP block: mouse IAP inhibition; purified mouse IAP, CDP-Star luminescence, 30 min; inhibition, % at 10 µM; 330,000 compounds, 0.2% hits;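 active = inhibition of at least 40% at 10 µM in the primary screen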
# hIAP inh: blocks human intestinal alkaline phosphatase. purified IAP, CDP-Star luminescence, 30 min. inhibition, % at 10 µM. 330,000 compounds, 0.12% hits;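 active = inhibition reaching a set limit with compound at 10 µM in the primary screen, cut at about 35% in these data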
# Target sequence (P09923 whole entry, looked up): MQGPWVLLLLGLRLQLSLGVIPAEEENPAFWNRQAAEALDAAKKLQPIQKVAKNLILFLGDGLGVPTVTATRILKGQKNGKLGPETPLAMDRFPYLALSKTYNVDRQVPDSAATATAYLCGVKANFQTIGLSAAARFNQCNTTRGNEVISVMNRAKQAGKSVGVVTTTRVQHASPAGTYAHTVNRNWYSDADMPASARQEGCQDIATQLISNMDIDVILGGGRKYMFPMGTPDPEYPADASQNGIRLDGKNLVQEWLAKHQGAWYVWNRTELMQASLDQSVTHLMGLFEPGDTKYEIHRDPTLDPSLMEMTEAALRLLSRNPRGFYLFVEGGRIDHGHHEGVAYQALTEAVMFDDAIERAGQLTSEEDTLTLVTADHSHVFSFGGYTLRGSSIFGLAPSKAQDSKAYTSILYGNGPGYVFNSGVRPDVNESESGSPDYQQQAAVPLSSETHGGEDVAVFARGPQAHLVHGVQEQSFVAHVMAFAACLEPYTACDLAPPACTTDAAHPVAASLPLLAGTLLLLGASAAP
# bIAP inh: intestinal alkaline phosphatase (bovine) inhibition | purified bovine IAP, CDP-star luminescence, 30 min | inhibition, % at 20 µM | 190,000 tested, under 10 active | AID 1019;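 active = over 50% inhibition of intestinal alkaline phosphatase at 20 µM in the single-dose screen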
#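 System: Purified bovine intestinal alkaline phosphatase (IAP) enzyme | Input: IAP diluted 1/65,000,000 in the well | Also added: CDP-star chemiluminescent phosphatase substrate, 30 µM final | Dosing: 20 µM single dose | Times: Enzyme reaction for 30 min at room temperature | Detection: Luminescence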
# bIAP act: increases bovine intestinal alkaline phosphatase activity | purified bovine IAP, CDP-star luminescence, 30 min; active compounds read high; fold of DMSO-control signal, blank-subtracted | activation factor at 20 µM | 200,000 compounds, 0.17% hits | AID 1016;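 active = activation factor of 2 or more at 20 µM, a signal rise over negative controls twice the positive control's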
# hIAP activ: human IAP activation; purified human IAP, CDP-Star luminescence, 30 min; active compounds read high; 1 = vehicle-only enzyme, 0 = enzyme-free background; 330,000 compounds, 0.16% hits; activation factor at 10 µM; P09923;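 active = activation factor of the enzyme at least 2-fold when tested at 20 µM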
# mIAP activ: mouse IAP activation | muIAP, CDP-Star luminescence, 30 min; active compounds read high; 1 = vehicle-only enzyme signal, 0 = enzyme-free wells | activation factor at 10 µM | 330,000 compounds, 0.24% hits | AID 2805;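 active = activation factor of at least 2 at 20 µM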
#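 Assay system: mouse IAP enzyme / Compound: DMSO-dissolved test compounds / Timing: 30 min, room temperature / Measured by: luminescence from enzymatic CDP-Star hydrolysis / Control set: DMSO-only wells, enzyme-free buffer wells as negative control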
# mIAP inh confirm: mouse IAP inhibition confirmation; shares compounds with mIAP block; purified mouse IAP, CDP-Star luminescence, 30 min; inhibition, % at 10 µM; 11,000 compounds, 4.7% hits;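 active = inhibition of at least 40% at 10 µM in either of the two replicates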
# Hits are given with their value; - = inactive; . = no result shown.
SMILES,mIAP block,hIAP inh,bIAP inh,bIAP act,hIAP activ,mIAP activ,mIAP inh confirm
Cc1ccc(NC(=S)Nc2ccc(OC(F)F)c(Cl)c2)cc1Cl,.,.,-,-,.,.,.
O=C(Nc1ccccc1)Nc1nc(-c2ccccc2)cs1,-,-,.,.,-,-,.
O=C(O)CC(C(=O)O)N1C(=O)/C(=C/c2ccc(-c3nc4ccccc4s3)o2)SC1=S (stereo not drawn),63,-,-,-,-,-,62
CSCC[C@H](NC(=O)c1ccc(OCC2CCCO2)cc1)c1nc2ccccc2[nH]1 (stereo partly drawn),-,-,.,.,-,-,.
CN1CCN(CC(=O)Nc2c(C#N)cnn2-c2ccccc2)CC1,-,-,.,.,-,-,.
COc1ccc(NC(=O)Nc2cccc3c2O[C@H](CN(C)S(=O)(=O)c2ccc(OC)cc2)[C@@H](C)CN([C@H](C)CO)C3=O)cc1,-,-,.,.,-,-,.
CCC(=O)c1ccc(OC(=O)C2CCN(C3=NS(=O)(=O)c4ccccc43)CC2)cc1,-,-,.,.,-,-,.
CC1=C(C(=O)Nc2ccccc2)C(c2ccc(C)o2)n2c(s/c(=C\c3ccco3)c2=O)=N1 (stereo not drawn),44,-,-,-,-,-,65
Cc1ccc(-c2nc(C)sc2CC(=O)Nc2cccc(C)c2C)cc1,-,-,-,-,-,-,.
CCOC(=O)N1CCC(NC(=O)c2ccc3c(c2)N(Cc2ccc(C)cc2)CCS3)CC1,-,-,-,-,-,-,.
O=C(O)c1ccc2c(c1)C(=O)N(Cc1ccc3c(c1)OCO3)C2=O,-,-,-,-,-,-,.
O=C(Nc1ccc(Cl)c(C(F)(F)F)c1)NC1CC2CCCC(C1)N2Cc1ccccc1 (stereo not drawn),-,-,-,2.3,-,8.9,-
O=c1[nH]c2ccc(S(=O)(=O)N3CCCCC3)cc2o1,80,-,-,-,-,-,74
COc1ccc(C(=O)OCC(=O)NC2CCCCCC2)cc1OC,58.2,-,.,.,-,-,70.7
Cc1ccc2ncccc2c1,-,-,.,.,-,-,.
COCCNC(=O)CSc1nc2scc(-c3ccccc3)c2c(=O)[nH]1,-,-,.,.,-,-,.
Cc1cccc(N=C2NC(=O)/C(=C/C=C/c3ccco3)S2)c1,.,.,-,-,.,.,.
O=C(CSc1n[nH]c(-c2ccccc2)n1)c1ccc(O)c(O)c1,65,-,.,-,-,-,69
C#CCOCCOCCOCCNc1nc(N2CCN(C(=O)CCCCCCCCCCNC(=O)[C@H](CO)n3cc(CCCSC)nn3)CC2)nc(N2CCN(C(=O)CCCCCCCCCCNC(=O)[C@H](CCCN=C(N)N)n3cc(C[C@@H](C)CC)nn3)CC2)n1,-,-,.,.,-,2.61,-
Cc1nonc1C(=O)N/N=C/c1ccc([N+](=O)[O-])o1,47,-,-,-,-,-,60
FC(F)Sc1ccc(NC(=S)NC2CCC(NC(=S)Nc3ccc(SC(F)F)cc3)CC2)cc1 (stereo not drawn),-,-,-,-,-,2.45,-
O=C(c1cc(NC(=O)C23CC4CC(CC(C4)C2)C3)cc(NC(=O)C23CC4CC(CC(C4)C2)C3)c1)N1CCCCC1,-,-,-,-,-,2.1,-
Cc1cccc(NC(=O)NC2CCCc3ccccc32)c1 (stereo not drawn),-,-,.,.,-,2.69,-
CN(N=Nc1ccc([N+](=O)[O-])cc1)c1ccccc1,-,-,-,-,-,-,.
O=C1/C(=C/c2ccco2)SC(=S)N1C1CCS(=O)(=O)C1 (stereo not drawn),67.2,-,-,-,-,-,70.8
C=CCn1c(SCC(=O)c2ccc(O)c(O)c2)nnc1-c1cccnc1,57.2,-,.,.,-,-,62.8
CN(C(=O)C1CCCN1S(=O)(=O)c1ccc(Cl)cc1)c1ccccc1 (stereo not drawn),-,-,.,.,-,-,.

# Screens from PubChem BioAssay.
